Source: PubChem BioAssay (several laboratories)
This excerpt belongs to a sample that is enriched for hits.
MPTP block = mitochondrial permeability transition pore inhibitors, primary screen, biochemical, isolated mouse mitochondria, absorbance | inhibition, % at 10 µM | AID 602449, 2012 | Ca2+ swelling absorbance, 30 min | 1.4% of 360,000 active;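 active = inhibition of 50% or more, scaled per plate between neutral and stimulator controls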
Redox H2O2 prof = compounds producing H2O2 with reducing agent – biochemical, NIH compound library profiling, artefact control for MLSCN library redox annotation, primary screen | DTT-dependent redox cycling H2O2, phenol red/HRP absorbance; 100% = 100 µM peroxide control, 0% = buffer | activation, % at 10 µM | 0.03% of 200,000 active | AID 878, 2007;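 active = activation of at least 50% relative to the plate's high and low controls in the primary single-dose screen; inactive = activation below 50%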;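 note: compound incubated with DTT at 0.8 mM final as the reducing agent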
T cruzi inh = inhibitors of intracellular T. cruzi growth, primary screen, luminescence, NIH3T3 host cells | 1.4% of 300,000 active | T. cruzi beta-gal in NIH3T3, 90 h | AID 1885, 2009 | inhibition, % (test concentration not listed);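 active = mean inhibition across valid replicates above about 55%, limit read from the data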;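 note: signal also drops with host cell toxicity which is not excluded here; higher percent means less beta-gal luminescence so fewer parasites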
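Incubation – ≥90 h infection period, 3 h prior cell attachment · System – NIH/3T3 fibroblasts plus reporter T. cruzi · Doses – compound pinned at 50 nL/well, DMSO · Read-out basis – percent inhibition of parasite-derived β-gal signal · Signal – luminescent β-galactosidase signal after 60 min lysis · Also added – 5000 T. cruzi trypomastigotes/well · Medium – Low-serum DMEM with 2% FBS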
Lipid droplet = inhibitors of hepatocyte lipid droplet formation, primary screen, imaging, high-throughput imaging, BODIPY stain. inhibition, % at 6.5 µM. AID 1656, 2009. 0.4% of 240,000 active. AML12 mouse hepatocytes, oleate lipid droplets;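 active = lipid droplet intensity inhibited by at least 50%, with more than 500 cells counted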
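Assay system: AML12 mouse liver cells | Compound dosing: One dose, 6.5 µM compound | Read-out basis: Droplet intensity reduction, % inhibition | Measured by: Fluorescence imaging, 20x objective, two fields per well | Schedule: Overnight treatment with compound plus oleate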
L major viab = Leishmania major promastigote growth inhibition, primary screen | Leishmania major promastigotes, resazurin fluorescence viability | inhibition, % at 10 µM | 9% of 200,000 active; in the data active = inhibition above about 50%;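 note: promastigotes grown with compound for 44 hours at 28 °C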
MPTP counter = fluorescence retest of MPTP screen hits in isolated mitochondria, single concentration; AID 624504, 2012; 78% of 5,000 active; inhibition, % at 10 µM; membrane potential, Rhodamine 123 fluorescence; shares compounds with MPTP block; in the data active = inhibition above about 22%
MPTP swell DR = mitochondrial permeability transition pore inhibitors, dose response, biochemical, absorbance, uHTS hits. IC50, µM. shares compounds with MPTP block. 58% of 780 active. AID 651561, 2012. isolated mitochondria swelling; in the data active = IC50 below about 20 µM
MPTP counter DR = fluorescent counter-screen in isolated mitochondria, dose response, counter-screen for MPTP inhibitor project, biochemical, fluorescence, uHTS hits. shares compounds with MPTP block. isolated mitochondria counterscreen, fluorescence read-out. IC50, µM. 49% of 780 active. AID 651564, 2012; in the data active = IC50 below about 80 µM
Large screens that a line does not name were inactive (follow-up assays come after a bar, where shown).

CN(C)C(=O)c1cccc(-c2cnc3c(NC=O)cc(-c4ccccc4F)cn23)c1	none (no result: Redox H2O2 prof, T cruzi inh, Lipid droplet, L major viab)
CC(C)C(NC(=O)OCc1ccccc1)C(=O)NC1CCCCC1 (stereo not drawn)	none
CCN1CCN(c2c(Cl)cccc2NC(=O)c2cc3ccccc3o2)CC1	none (no result: Redox H2O2 prof, L major viab)
CN1CCC(CO)(Cc2ccccc2)CC1	none
COc1cccc(CNc2nc3ccccc3n2C(C)C)c1O	none (no result: Redox H2O2 prof, Lipid droplet, L major viab)
CCOc1ccc(Nc2ccnc3cc(Cl)ccc23)cc1	none (no result: Redox H2O2 prof, L major viab)
O=C(Nc1cccc(Cl)c1)c1ccc(F)c(S(=O)(=O)NCc2ccc3c(c2)OCO3)c1	MPTP block 51 | MPTP counter 66
Cc1cccc2c(N=O)c(O)[nH]c12	none (no result: Redox H2O2 prof, L major viab)
CCOC(=O)c1sc(NC(=O)c2cccc(S(=O)(=O)N3CCN(C)CC3)c2)cc1C	none (no result: Lipid droplet)
Oc1c(Br)cc(Br)cc1C=Nc1cccc2ncccc12	none (no result: Redox H2O2 prof, Lipid droplet, L major viab)
COc1ccc(N/N=C/c2c(C(=O)O)ccc3ccccc23)cc1	MPTP block 82 (no result: Redox H2O2 prof, L major viab) | MPTP counter 52
COC(=O)c1cc(=O)cc(C(=O)OC)o1	none
C/C(=N\N=C(N)N)c1cccc(Cl)c1	MPTP block 55 | MPTP counter inactive | MPTP swell DR 16 | MPTP counter DR 68
COc1cccc(OCC(O)CN2CCC(CN3C(=O)c4cccc5cccc(c45)C3=O)CC2)c1 (stereo not drawn)	MPTP block 72, T cruzi inh 63, L major viab 87 | MPTP counter 50
FC(F)(F)c1ccc(N2CCN(c3cc(-c4ccccc4)nc4ncnn34)CC2)nc1	MPTP block 92 (no result: Lipid droplet) | MPTP counter 48
CN(C)S(=O)(=O)c1ccc(NC(=O)Cc2ccc(S(=O)(=O)N3CCOCC3)s2)cc1	none
CCN(Cc1ccncc1)C(=O)c1cc(COc2ccc(OC)cc2Cl)on1	none (no result: Redox H2O2 prof, L major viab)
CCc1ccc2oc(C(=O)NCc3ccncc3)c(C)c2c1	MPTP block 69 | MPTP counter 22
Cc1c(C(=O)N/N=C/c2ccc(N(C)C)cc2)[nH]c2ccc(Cl)cc12	MPTP block 80, Lipid droplet inconclusive | MPTP counter 74
COc1ccc(Nc2nc(N3CCCC3)nc(N3CCCC3)n2)c(OC)c1	T cruzi inh inconclusive
N#Cc1cc2c(nc1Cl)CCC2	none (no result: Redox H2O2 prof, T cruzi inh, L major viab)
O=C(Nc1ccc(Cl)cc1)NC1CCCC1Cc1ccco1 (stereo not drawn)	MPTP block 103 | MPTP counter 88
Cc1nn(-c2cc(C(F)(F)F)ccc2Cl)c2nc(C(Cl)(Cl)Cl)[nH]c(=O)c12	MPTP block 78 (no result: Redox H2O2 prof, L major viab) | MPTP counter 82
Cc1nc(C(=O)Nc2ccccc2Cl)cc2c1[nH]c1ccccc12	MPTP block 55 (no result: Lipid droplet) | MPTP counter inactive | MPTP swell DR inactive | MPTP counter DR inactive
Cc1cc(C)cc(N(CC(=O)NC(C)(C)C)C(=O)CNC(=O)c2cccs2)c1	none
CCOC(=O)N1CCN(CCC(=O)c2ccc(Cl)cc2)CC1	MPTP block 103, L major viab 94 | MPTP counter inactive | MPTP swell DR inactive | MPTP counter DR inactive
CCOc1ccc(S(=O)(=O)N2CCC(C(=O)NCc3ccncc3)CC2)cc1Cl	none (no result: Redox H2O2 prof, L major viab)
CCN(CC)C(=S)Nc1ccc(OC(F)F)cc1	none
C[C@H](CO)N1C[C@H](C)[C@@H](CN(C)Cc2ccncc2)Oc2c(NS(=O)(=O)c3ccc(F)cc3)cccc2C1=O	none (no result: Redox H2O2 prof, T cruzi inh, Lipid droplet, L major viab)
COC(=O)c1ccc(NC(=O)Cn2c(-c3nonc3N)nc3ccccc32)cc1	none
N#CCCN(Cc1cccnc1)C(=S)NC1CC2C=CC1C2 (stereo not drawn)	none (no result: Redox H2O2 prof, L major viab)
CCC(C)c1ccc(O)c(NC(=O)c2cncc(Br)c2)c1 (stereo not drawn)	MPTP block 77 | MPTP counter 64
OC(COCC(F)(F)C(F)(F)C(F)(F)C(F)F)Cn1c2ccc(Cl)cc2c2cc(Cl)ccc21 (stereo not drawn)	MPTP block 80 | MPTP counter 52
CC(=O)Nc1ccc(S(=O)(=O)NCC(=O)OCC(=O)N2CCN(c3ccccc3)CC2)cc1	none
CCN(CC)c1ccc(S(=O)(=O)N2CCOCC2)cc1NC(=O)CSc1nncs1	none (no result: Redox H2O2 prof, Lipid droplet, L major viab)
CCN(c1ccccc1)S(=O)(=O)c1ccc(Cl)c(NC(=O)Nc2ccc(Cl)cc2C#N)c1	none
CC(C)(C)c1ccccc1NC(=O)NC1CCN(Cc2c(F)cccc2Cl)CC1	none (no result: Redox H2O2 prof, L major viab)
CCN(CC)CCCN=Cc1c(O)n(Cc2ccccc2)c(=O)c2ccccc12	MPTP block 79, L major viab 99 | MPTP counter inactive | MPTP swell DR 12 | MPTP counter DR inactive
Cc1nn(C)c(C)c1NC(=O)Nc1ccc(Cl)c(Cl)c1	MPTP block 102 | MPTP counter 88
FC(F)Oc1ccc(NC(=S)NCc2ccccc2)cc1	MPTP block 79 | MPTP counter 81
O=C1C2CC=CCC2C(=O)N1c1ccc(NCCc2ccc(O)cc2)c([N+](=O)[O-])c1 (stereo not drawn)	MPTP block 91.4 | MPTP counter 76.3
Cc1cccc(C(=O)NNC2=C(C(=O)C(F)(F)F)CCC2)c1O	MPTP block 93 | MPTP counter 92
CC1CCCN(c2nc(-c3cccnc3)nc3scc(-c4ccccc4)c23)C1 (stereo not drawn)	MPTP block 73 | MPTP counter inactive | MPTP swell DR 7 | MPTP counter DR inactive
COc1ccc2oc(=O)cc(CN3CCN(Cc4ccccc4)CC3)c2c1	none (no result: Redox H2O2 prof, T cruzi inh, Lipid droplet, L major viab)
O=C(Nc1cc(Cl)cc(Cl)c1)N1CCCC1	MPTP block 98 (no result: Redox H2O2 prof, L major viab) | MPTP counter 93
Cc1noc(C)c1CSc1nc2ccccc2nc1NS(=O)(=O)c1ccc(Cl)cc1	MPTP block 88.5 (no result: Lipid droplet) | MPTP counter 87.2
CCn1c(CCC(=O)Nc2cc(F)ccc2C)nc2cc(S(=O)(=O)N(C)C)ccc21	none
